Experimental data: PubChem BioAssay AID624466 (The Scripps Research Institute Molecular Screening Center, 2012)
The campaign covered roughly 360,000 compounds. About 5,400 (1.5%) were called active. Shown is part of a subset that was picked to be rich in actives. Unmarked numbers belong to inactive results.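 How the source made its calls: active means inhibition above a per-plate cutoff, the mean inhibition of test compounds on that plate plus 3 SD (cut at about 49% in these data); inactive means the rest.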

molecular target: Trace amine-associated receptor 1 (Homo sapiens) (UniProt Q96RJ0); test: blockers of beta-PEA-driven TAAR1 calcium signal – Fluo-8 calcium fluorescence, CHO RD-HGA16 cells, primary screen (AID 624466); conditions: CHO RD-HGA16 TAAR1, Fluo-8 calcium fluorescence, antagonist; at 3 µM; active compounds read high;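 further: 0% = DMSO plus EC80 beta-PEA response and 100% = DMSO alone without agonist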
In short: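 Test system – hTAAR1-expressing CHO RD-HGA16 cells, Gα16-coupled · Also added – β-PEA at EC80 concentration, post-compound challenge · Compound – 3 µM, single point · Incubation – dye loading 75 min at 37 °C, then 30 min room temperature · Measured by – Fluo-8 intracellular calcium dye fluorescence, real-time kinetic reads · Benchmarks – vehicle and agonist controls · Replicates – singlicate, one well per test compound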

Trace amine-associated receptor 1 (Homo sapiens), sequence (Q96RJ0 whole entry, looked up, the tested form may be a part): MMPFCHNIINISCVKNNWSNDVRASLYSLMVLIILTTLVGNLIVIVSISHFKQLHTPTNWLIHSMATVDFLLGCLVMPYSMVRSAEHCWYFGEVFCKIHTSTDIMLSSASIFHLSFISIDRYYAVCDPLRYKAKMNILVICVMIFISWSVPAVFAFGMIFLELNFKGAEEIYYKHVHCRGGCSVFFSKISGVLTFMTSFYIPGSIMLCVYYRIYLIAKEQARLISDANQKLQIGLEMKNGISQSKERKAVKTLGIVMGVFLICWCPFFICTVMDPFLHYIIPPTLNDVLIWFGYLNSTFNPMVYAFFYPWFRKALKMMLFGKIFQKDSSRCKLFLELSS

| SMILES | inhibition |
| --- | --- |
| CN1CCN(C(=O)c2ccc(NC(=O)c3ccc(Br)o3)cc2)CC1 | -4.9% |
| COc1ccccc1NC(=O)COC(=O)c1ccccc1SCC(=O)N1CCCC1 | -8.15% |
| COc1cc(/C=N\NC(=O)c2nonc2N)c(OC)cc1Br | -10.8% |
| CC(C)NC(=O)N1Cc2cc(C(=O)NCC(F)(F)F)nc(-c3cccc(-c4cc5ccccc5o4)c3)c2[C@@H]1CCO | 51.9% (active) |
| CCCCCc1c(-c2cccc(Br)c2)ncn1CCc1ccccc1OC | 43.2% |
| O=C(Oc1ccc(-c2nnco2)cc1)c1ccc(F)c(S(=O)(=O)N2CCOCC2)c1 | 84.1% (active) |
| CC(=O)N1Cc2cc(C(=O)NCc3cccc(F)c3)nc(-c3cccc(C4=CCCC4)c3)c2[C@H]1CCO | -5.18% |
| Cc1c(C(=O)Nc2cccc(S(=O)(=O)N3CCOCC3)c2)oc2ccccc12 | 13.3% |
| CSc1nc(-c2ccccc2)nc(C(Cl)Cl)n1 | 58.9% (active) |
| CSc1ccccc1C(=O)OCC(=O)N1CCN(C(C)=O)CC1 | -1.96% |
| Cc1ccc(-n2c(C)cc(/C=N\NC(=O)CC(=O)NC(C)C)c2C)cc1 | 97.7% (active) |
| O=C(COC(=O)COc1ccccc1F)Nc1cccc(S(=O)(=O)N2CCCCC2)c1 | -6.77% |
| O=C1[C@H]2[C@@H](c3ccc(C(F)(F)F)cc3)N[C@]3(CCCN(Cc4ccc(Br)cc4)C3=O)[C@H]2C(=O)N1Cc1ccccc1 | -23.7% |
| CCCOc1ccc(F)cc1-c1cc(C(=O)Nc2ccc(F)c(Cl)c2)[nH]n1 | 38.5% |
| CC(=O)N1CCCc2cc(S(=O)(=O)N3CCCC(C(=O)N4CCN(c5cccc(Cl)c5)CC4)C3)ccc21 (stereo not drawn) | 83.6% (active) |
| O=C(CSc1nnc(-c2ccco2)o1)NCC(=O)c1ccccc1 | -36% |
| O=C(Cc1ccccc1)Nc1c(Cl)ccc2nsnc12 | 3.32% |
| COC(=O)C1(C(=O)OC)C[C@H](c2ccccc2)N(Cc2ccccc2OC)[C@@H]1c1ccccc1 | -23.2% |
| Clc1cccc2c1C1CC2CCN1Cc1ccccc1 (stereo not drawn) | -3.53% |
| COc1ccc(N2CCN(C(=O)COC(=O)c3cccc(S(=O)(=O)Nc4ccccc4OC)c3)CC2)cc1 | 21.7% |
| Cc1cccc(C(=O)Nc2ccc(C(=O)/C=C/c3cccs3)cc2)c1 | 59.9% (active) |
| CCCNC(=O)C1CC(=O)N(c2ccc(OCC(=O)Nc3cccc(C)c3C)cc2)C1 (stereo not drawn) | -17.9% |
| Cc1ccc(C)c(NS(=O)(=O)c2c(C)[nH]c(C)c2C(=O)N2CCCCC2)c1 | -30.8% |
| COC(=O)[C@H]1Cc2cnoc2C[C@]1(C)C(=O)O | -4.37% |
| COc1ccc(CC(=O)Nc2c(C(N)=O)oc3ccccc23)cc1 | 62.3% (active) |
| N#Cc1cccc(NC(=O)COC(=O)c2ccccc2C(=O)c2ccc(Cl)c([N+](=O)[O-])c2)c1 | 71.8% (active) |
| CSc1ccc(Oc2cccc3c2S(=O)(=O)N([C@H](C)c2ccccc2)C[C@@H](COCc2ccccc2)O3)cc1C | 5.23% |

| SMILES | inhibition |
| --- | --- |
| CC(C)CC(=O)NC(=S)NCc1ccccc1 | -16.9% |
| CCN1CCc2c(C#N)c(NCc3ccccc3)nc(NCCO)c2C1 | 106% (active) |
| CCc1ccc(NC(=O)C(=O)N/N=C(\C)CC(=O)NCCOC)cc1 | -6% |
| COc1ccc(NC(=O)c2cn(-c3ccccc3)nc2SC)cc1 | -11.6% |
| CC1(C)CC(=O)C2=C(C1)Nc1cc(C(=O)c3ccccc3)ccc1NC2c1ccccn1 (stereo not drawn) | -12.4% |
| COc1ccc2nc3n(c(=O)c2c1)-c1ccc(Cl)cc1C(=O)NC3Cc1ccccc1 (stereo not drawn) | 25.3% |
| Cn1nccc1/C=N\NC(=O)c1ccc(Cl)cc1 | -23% |
| Cc1ccccc1CN1CCC(C(=O)Nc2ccc(Oc3cccnc3)cc2)CC1 | -4.26% |
| CC(c1ccccc1)n1c(NCCCn2ccnc2)nc2c1c(=O)[nH]c(=O)n2C (stereo not drawn) | 10.8% |
| COc1ccc(-c2ccc(CN3C(CC(C)C)C(=O)N(Cc4cn(CC5CCCCC5)nn4)CCS3(=O)=O)cc2)cn1 (stereo not drawn) | -9.27% |
| COc1ccc(C(=O)NC2CCCc3c2cnn3-c2cccc(C)c2C)c(OC)n1 (stereo not drawn) | 62.1% (active) |
| O=C(NCCc1ccc(Cl)cc1)C1CCCN1C(=O)NCc1ccccc1 (stereo not drawn) | -9.56% |
| COC(=O)C1=C(C)N(Cc2ccc(C(F)(F)F)cc2)C(=NCc2ccccc2)NC1c1ccccc1C(F)(F)F (stereo not drawn) | -9.36% |
| Cn1nccc1C(=O)NC1CCCc2c1cnn2-c1ccc(F)cc1F (stereo not drawn) | 4.98% |
| Cc1cccc(NC(=O)c2ccc(COc3ccccc3[N+](=O)[O-])o2)n1 | 51.5% (active) |
| C=CC1=CCN(S(=O)(=O)C(C)(C)C)[C@@H]1CCO | -20.8% |
| COC(=O)[C@]12CCCCC=C1N(Cc1ccc3c(c1)OCO3)C(=O)[C@H](CC(=O)N1CCOCC1)C2 | 2.33% |
| CC(=O)C1=C(C)N(Cc2ccc(Cl)cc2)C(=S)NC1c1ccc(F)cc1 (stereo not drawn) | 28.2% |
| Cc1cccc(OCC(O)Cn2c(=N)n(CCN3CCOCC3)c3ccccc32)c1 (stereo not drawn) | -7.65% |
| COc1ccc(CCNC(=O)c2ccccc2OCc2ccccc2)cc1 | -1.77% |
| O=C(NN=Cc1ccc2c(c1)CCC2)c1ccccc1O | 10.7% |
| Cc1cccc(C)c1NC(=O)C(c1ccc(C(F)(F)F)cc1)n1c(=O)c(-c2ccco2)nc2ccccc21 (stereo not drawn) | -9.78% |
| Nc1ccn([C@@H]2O[C@H](C(=O)N[C@H]3CCCCNC3=O)[C@@H](O)[C@H]2O)c(=O)n1 | 21.5% |
| CC(=O)n1cc([C@@H]2C=C(C(=O)N3CCN(Cc4ccc5c(c4)OCO5)CC3)O[C@H](OCc3ccc(CO)cc3)C2)c2ccccc21 | 49.4% (active) |
| CN(CC(=O)Nc1ccccc1Cl)C(=O)c1ccccc1SCC(=O)N1CCCC1 | -6.53% |
| O=C(NCCc1ccccc1)C1CC1 | 1.61% |
